Key:
[1] = (§1) Inhibition of Mycobacterium tuberculosis 20S open gate mutant using Suc-LLVY-AMC as substrate and measured every 30 secs for 30 mins by microtiter plate assay
Outline: (§2)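 Mtb20S open-gate form, expressed and purified in-house, 8 nM in the enzyme solution. Buffer: 20 mM HEPES pH 7.5, 0.5 mM EDTA, 0.1 mg/mL BSA. Suc-LLVY-AMC at 100 µM final. Run at 25 °C with a three-fold inhibitor dilution series, DMSO under 0.5% final. Fluorescence 340/460 nm read every 30 s for 30 min. Rates fitted against log inhibitor concentration to give IC50; triplicate wells.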

[2] = tested on: Mycobacterium tuberculosis; test: as §1; outline: as §2
[3] = tested on: human 20S proteasome subunit beta-5i versus Mycobacterium tuberculosis 20S open gate mutant; test: Selectivity index, ratio of IC50 for human 20S proteasome subunit beta-5i to IC50 for Mycobacterium tuberculosis 20S open gate mutant; assay type: toxicity; settings: read-out: Ratio IC50
[4] = tested on: human 20S proteasome subunit beta-5c versus Mycobacterium tuberculosis 20S open gate mutant; test: Selectivity index, ratio of IC50 for human 20S proteasome subunit beta-5c to IC50 for Mycobacterium tuberculosis 20S open gate mutant; assay type: toxicity; settings: read-out: Ratio IC50

SMILES: Cc1cc(C(=O)N[C@@H](CC(=O)N2CCC[C@@H]2c2ccccc2)C(=O)N[C@@H](C)C(=O)NCc2ccc(F)cc2F)no1
- IC50 [1]: 3 nM
- inhibition [2]: Dose-dependent effect
- selectivity ratio [3]: 2630
- selectivity ratio [4]: > 33300

SMILES: Cc1cc(C(=O)N[C@@H](CC(=O)N2CCC[C@@H]2c2ccccc2)C(=O)N[C@@H](C)c2ncc(-c3ccccc3)[nH]2)no1
- IC50 [1]: 25 nM
- selectivity ratio [3]: > 4000
- selectivity ratio [4]: > 4000

SMILES: Cc1cc(C(=O)N[C@@H](CC(=O)N2CCCC[C@@H]2C)C(=O)N[C@@H](C)C(=O)NCc2ccc(F)cc2F)no1
- IC50 [1]: 7 nM
- inhibition [2]: Dose-dependent effect
- selectivity ratio [3]: 3.7
- selectivity ratio [4]: 202

SMILES: Cc1cc(C(=O)N[C@@H](CC(=O)N2CCC[C@@H]2c2ccccc2)C(=O)N[C@@H](C)C(=O)NCc2c(F)cccc2F)no1
- IC50 [1]: 7 nM
- inhibition [2]: Dose-dependent effect
- selectivity ratio [3]: 2870
- selectivity ratio [4]: > 14300

SMILES: Cc1cc(C(=O)N[C@@H](CC(=O)N2CCC[C@@H]2c2ccccc2)C(=O)N[C@@H](C)c2ncc(-c3ccc(F)cc3F)[nH]2)no1
- IC50 [1]: 13 nM
- selectivity ratio [3]: > 7700
- selectivity ratio [4]: > 7700

SMILES: CC[C@@H]1CCCCN1C(=O)C[C@H](NC(=O)CCC(C)C)C(=O)N[C@@H](C)c1ncc(-c2ccc(F)cc2F)[nH]1
- IC50 [1]: 30 nM

SMILES: COc1ccccc1CNC(=O)[C@H](C)NC(=O)[C@H](CC(=O)N1CCC[C@@H]1c1ccccc1)NC(=O)c1cc(C)on1
- IC50 [1]: 65 nM
- inhibition [2]: Dose-dependent effect
- selectivity ratio [3]: > 1500
- selectivity ratio [4]: > 1500

SMILES: Cc1cc(C(=O)N[C@@H](CC(=O)N2CCC[C@@H]2c2ccccc2)C(=O)N[C@@H](C)c2ncc(-c3ccccc3F)[nH]2)no1
- IC50 [1]: 8 nM
- selectivity ratio [3]: > 12500
- selectivity ratio [4]: > 12500

SMILES: Cc1cc(C(=O)N[C@@H](CC(=O)N2CCCC[C@@H]2C)C(=O)N[C@@H](C)c2ncc(-c3ccccc3)[nH]2)no1
- IC50 [1]: 470 nM

Source: ChEMBL document CHEMBL4414599, “Selective Phenylimidazole-Based Inhibitors of the Mycobacterium tuberculosis Proteasome” (J Med Chem, 2019)
